NPY-Y1 antag = NPY-Y1 (human) receptor antagonism; HEK293-CNG Y1 cells, membrane potential fluorescence; NPY at EC95, then isoproterenol; AID 1040; P25929; 200,000 tested, 1% active; inhibition, % at 3.6 µM;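 active = inhibition above the campaign mean inhibition of all tested compounds plus 3 SD, cut at about 20% in these data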;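 also: 0% = DMSO wells given NPY plus isoproterenol and 100% = isoproterenol alone without NPY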
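material = HEK293 cells with Y1 receptor plus CNG channel | also added = NPY 25 nM then isoproterenol 1 µM plus Ro 20-1724 25 µM | schedule = dye 3 h, compound 60 min room temperature, stimulation 45 min | measured by = membrane potential fluorescence | benchmarks = high control isoproterenol alone, low control NPY with isoproterenol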
NPY2 pot ag = potentiators or agonists of human neuropeptide Y receptor Y2 | P49146 | cells expressing NPY-Y2, potentiator/agonist read-out | 220,000 tested, 0.45% active | activation, % at 3.6 µM; in the data active = activation above about 27%;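 also: cells stimulated with NPY near EC25 plus isoproterenol at EC100; 0% = vehicle plus submaximal agonist and 100% = vehicle plus saturating agonist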
Target sequence (P49146 whole entry, looked up): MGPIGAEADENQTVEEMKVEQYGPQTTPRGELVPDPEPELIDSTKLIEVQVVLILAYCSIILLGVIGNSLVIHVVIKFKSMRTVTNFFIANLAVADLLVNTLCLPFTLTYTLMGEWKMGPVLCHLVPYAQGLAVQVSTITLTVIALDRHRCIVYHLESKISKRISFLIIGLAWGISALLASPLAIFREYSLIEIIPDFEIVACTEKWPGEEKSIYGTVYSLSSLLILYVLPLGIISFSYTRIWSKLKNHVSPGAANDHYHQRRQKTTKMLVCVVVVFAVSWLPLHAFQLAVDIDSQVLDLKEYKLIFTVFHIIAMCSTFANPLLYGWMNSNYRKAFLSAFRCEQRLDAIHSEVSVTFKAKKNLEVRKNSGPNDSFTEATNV
NPY-Y1 PAM-ag = potentiators or agonists of human neuropeptide Y receptor Y1; P25929; NPY-Y1 expressing cells, potentiator/agonist activation; activation, % at 3.6 µM; 220,000 tested, 0.37% active; in the data active = activation above about 33%, passing the limit was not always enough;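 also: cells stimulated with NPY at EC10 then isoproterenol at EC100; 0% = low agonist plus stimulus and 100% = saturating agonist plus stimulus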
NPY-Y2 antag = blocks the human neuropeptide Y Y2 receptor; NPY-Y2 expressing cells, antagonist mode; 140,000 tested, 0.99% active; inhibition, % at 2.7 µM; AID 793; P49146; in the data active = inhibition above about 17%;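 also: 0% = vehicle with agonist challenge and 100% = reference antagonist with challenge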
NPY-Y1 pot conf = human NPY-Y1 potentiation or agonism, confirmation | shares compounds with NPY-Y1 PAM-ag | cell-based NPY-Y1 potentiator/agonist assay | activation, % at 3.6 µM | 280 tested, 20% active;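 also: cells challenged with NPY at its EC10 plus isoproterenol stimulus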
NPY-Y2 counter = potentiates or activates NPY-Y2, counter-screen for NPY-Y1 hits. shares compounds with NPY-Y1 PAM-ag. HEK293-CNG cells, membrane-potential fluorescence (FLIPR), 1536-well. activation, % at 3.6 µM. 280 tested, 20% active; in the data active = activation above about 33%
NPY-Y1 agonist = activates human NPY-Y1, counter-screen for NPY-Y1 potentiators; shares compounds with NPY-Y1 PAM-ag; HEK293 Y1-CNGC, membrane potential fluorescence, agonist mode; activation, % at 3.6 µM; 280 tested, 50% active; AID 1697;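 active = percent activation above the mean of DMSO-only control wells plus 3 SD of those wells, cut at about 18% in these data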;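 also: cells challenged with isoproterenol plus Ro 20-1724 with no NPY in test wells; Y1 agonism lowers isoproterenol-driven cAMP and reduces probe fluorescence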
NPY-Y2 agonist = counter-screen for NPY-Y1 potentiators or agonists: agonists of NPY-Y2; shares compounds with NPY-Y1 PAM-ag; HEK293 Y2-CNGC, membrane potential fluorescence, agonist mode; activation, % at 3.6 µM; 280 tested, 67% active; AID 1698;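 active = activation above the solvent-only control wells' mean plus 3 SD, cut at about 11% in these data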;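 also: 0% = DMSO with isoproterenol and 100% = 40 nM NPY maximal response; agonism lowers cAMP so well fluorescence drops in active wells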
CNGC counter = CNG channel inhibition, counter-screen for NPY-Y1 potentiators | inhibition, % at 3.6 µM | HEK293-CNG parental, isoproterenol cAMP, membrane potential fluorescence | shares compounds with NPY-Y1 PAM-ag | 280 tested, 42% active;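 active = inhibition above the mean of stimulated solvent-only control wells plus 3 SD, cut at about 22% in these data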;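 also: 0% = isoproterenol-stimulated DMSO wells and 100% = unstimulated DMSO wells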
NPY-Y2 pot conf = confirmation of human NPY-Y2 receptor potentiators or agonists. cell-based NPY-Y2 potentiator/agonist assay. shares compounds with NPY2 pot ag. activation, % at 3.6 µM. 450 tested, 20% active; in the data active = activation above about 33%
NPY-Y1 potentiator = potentiates or activates NPY-Y1, counter-screen for NPY-Y2 hits; activation, % at 3.6 µM; shares compounds with NPY2 pot ag; 450 tested, 20% active; Y1 HEK293-CNG cells, membrane potential fluorescence;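 also: cells stimulated with submaximal NPY then isoproterenol with phosphodiesterase inhibitor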
NPY-Y1 ag 2 = activates human NPY-Y1, counter-screen for NPY-Y2 potentiators; AID 1702; activation, % at 3.6 µM; HEK293 Y1-CNGC, membrane potential fluorescence, agonism; 450 tested, 37% active; shares compounds with NPY2 pot ag;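 active = activation above the mean of DMSO-only control wells plus 3 SD, cut at about 18% in these data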;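 also: cells stimulated with 1 µM isoproterenol plus the PDE inhibitor Ro 20-1724; 0% = isoproterenol with DMSO and no NPY and 100% = 40 nM NPY; Y1 agonists lower the membrane potential dye signal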
CNGC inhibitor = counter-screen for NPY-Y2 potentiators: inhibitors of CNG channel activity; 450 tested, 32% active; shares compounds with NPY2 pot ag; HEK293-CNG parental, isoproterenol cAMP, membrane potential fluorescence; inhibition, % at 3.6 µM;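 active = inhibition above the control-well mean plus 3 SD of those wells, cut at about 22% in these data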;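 also: 0% = DMSO with isoproterenol and 100% = DMSO without isoproterenol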
NPY-Y2 ag 2 = counter-screen for NPY-Y2 potentiators: agonists of human NPY-Y2. 450 tested, 56% active. shares compounds with NPY2 pot ag. HEK293 Y2/CNGC cells, membrane potential fluorescence, agonist mode. activation, % at 3.6 µM;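 active = activation above the mean of solvent-only control wells plus 3 SD, cut at about 10% in these data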;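 also: cells stimulated by isoproterenol with no NPY added so direct agonism is tested; 0% = DMSO with isoproterenol alone and 100% = NPY at EC100 plus isoproterenol; agonism lowers probe fluorescence through less cAMP and CNG channel opening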
* hit, by the source's call. Shown are actives, neighbours in structure and some others; about 1.8% of the full set was active somewhere. Rule as the data show it, unless noted: active = activation above about 45%; inactive = the rest.

CP(=O)(Nc1ccccc1)C(Cl)(Cl)Cl (centres undefined) was read as NPY-Y1 antag 0, NPY2 pot ag 8 and NPY-Y1 PAM-ag -15.
O=P(Nc1ccccc1)(Nc1ccccc1)Oc1ccc(Cl)cc1 was read as NPY-Y1 antag -2, NPY2 pot ag 14, NPY-Y1 PAM-ag 41*, NPY-Y2 antag 1, NPY-Y1 pot conf 33, NPY-Y2 counter 20, NPY-Y1 agonist 23*, NPY-Y2 agonist 22* and CNGC counter 44*.
For CN1CCN(c2ccc([N+](=O)[O-])cc2Cl)CC1 the results were NPY-Y1 antag 3, NPY2 pot ag 12 and NPY-Y1 PAM-ag 8.
`CC(CCc1ccccc1)NCCC#N` (centres undefined) gave NPY2 pot ag 27, NPY-Y1 PAM-ag 56*, NPY-Y1 pot conf 9, NPY-Y2 counter 9, NPY-Y1 agonist 8, NPY-Y2 agonist 2 and CNGC counter -4.
For Cc1cc(C)n(-c2ccc(NN=C(C#N)C#N)cc2)n1 the results were NPY2 pot ag 42*, NPY-Y1 PAM-ag 41, NPY-Y2 pot conf 9, NPY-Y1 potentiator 1, NPY-Y1 ag 2 -1, CNGC inhibitor 5 and NPY-Y2 ag 2 4.
c1ccc(CCNCc2ccccc2)cc1 was read as NPY-Y1 antag 5, NPY2 pot ag -1, NPY-Y1 PAM-ag -1 and NPY-Y2 antag 0.
For Brc1ccc2c(c1)C(OC1CN3CCC1CC3)c1ccccc1CS2 (centres undefined) the results were NPY-Y1 antag 13, NPY2 pot ag 14, NPY-Y1 PAM-ag -12 and NPY-Y2 antag 11.
CC(C)(C)c1cc([N+](=O)[O-])cc(C(C)(C)C)c1O was read as NPY-Y1 antag 7, NPY2 pot ag 45*, NPY-Y1 PAM-ag -1, NPY-Y2 pot conf -8, NPY-Y1 potentiator -48, NPY-Y1 ag 2 -34, CNGC inhibitor -25 and NPY-Y2 ag 2 -7.

Compound activity (PubChem)
